TDP2 absorb = human TDP2 enzyme inhibitors, primary screen, biochemical, epi absorbance, recombinant enzyme; inhibition, % at 12.8 µM; T5PNP hydrolysis, p-nitrophenol absorbance 415 nm; Tyrosyl-DNA phosphodiesterase 2 (Homo sapiens), O95551; hit rate 0.34% among 370,000;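 active = inhibition above the mean of all tested compounds plus 3 SD, set per campaign, cut at about 25% in these data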;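 note: 0% = DMSO with enzyme and 100% = buffer with substrate but no TDP2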
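System: recombinant human TDP2 / Amount: 120 nM TDP2 per well / Also added: 5 mM T5PNP chromogenic substrate / Doses: 12.8 µM single point, 1% DMSO / Incubation: 2 h at 37 °C / Detection: p-Nitrophenol epi absorbance / Evaluation: % inhibition relative to enzyme-containing and enzyme-free wells / Repeats: singlicate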
MBD2 inh = inhibitors of MBD2 binding to methylated DNA, primary screen, biochemical, TR-FRET, DNA-binding domain, human; MBD2 binding to methylated oligonucleotide; inhibition, % at 4.4 µM; hit rate 0.31% among 370,000; AID 686964, 2013; in the data active = inhibition above about 13%
UHRF1 binding = UHRF1 methylated DNA binding inhibitors, primary screen, counter-screen for MBD2 inhibitor project, biochemical, TR-FRET, human UHRF1, single concentration; E3 ubiquitin-protein ligase UHRF1 (Homo sapiens), Q96T88; UHRF1 binding to methylated oligo; inhibition, % at 4.4 µM; hit rate 0.75% among 370,000; AID 687016, 2013; in the data active = inhibition above about 21%;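 note: UHRF1 SRA domain binding a hemimethylated CpG hairpin DNA probe; 0% = median of test compound wells and 100% = reference inhibitor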
LEDGF integ inh = blockers of LEDGF/p75-dependent integrase strand transfer – biochemical, TR-FRET, high throughput, primary screen. TR-FRET IN-LEDGF/p75 DNA integration, Eu/Cy5. inhibition, % at 3.7 µM. hit rate 0.64% among 370,000. AID 743269, 2014;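 active = inhibition above the screen-wide mean plus 3 SD, cut at about 13% in these data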;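 note: signal is the Cy5 over europium emission ratio at 671 and 618 nm; 0% = plate median of compound wells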
Rin1-Abl PPI inh = inhibitors of Rin1-Abl protein binding, primary screen, biochemical, TR-FRET. Tyrosine-protein kinase ABL1 (Homo sapiens) + Ras and Rab interactor 1 (Homo sapiens), …. inhibition, % at 7.35 µM. hit rate 0.4% among 360,000. AID 588664, 2011; in the data active = inhibition above about 5%, passing the limit was not always enough
IN multimer up = HIV-1 IN multimer formation enhancers, counter-screen for LEDGF/p75 integration inhibitor project, biochemical, TR-FRET; AID 1053131, 2014; activation, % at 7.7 µM; shares compounds with LEDGF integ inh; TR-FRET HIV-1 integrase multimerization; hit rate 17% among 2,000; in the data active = activation above about 8.9%
TRFRET interf = TR-FRET optical interference artefacts, confirmation, artefact control for LEDGF/p75-dependent integration inhibitor project, biochemical, HIV-1 IN multimerization. shares compounds with LEDGF integ inh. TR-FRET optical interference counterscreen. inhibition, % at 7.7 µM. 2,000 tested, under 10 active;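 active = inhibition above the mean over all tested compounds plus 3 SD, which no compound reached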;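 note: 0% = integrase with antibodies and DMSO and 100% = antibodies without integrase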
LEDGF integ conf = inhibitors of HIV-1 IN-LEDGF/p75 DNA integration, confirmation, biochemical, TR-FRET; shares compounds with LEDGF integ inh; TR-FRET LEDGF/p75-dependent HIV-1 integration; inhibition, % at 3.7 µM; hit rate 36% among 2,000; AID 1053136, 2014; in the data active = inhibition above about 14%
* marks the source's active call; other numbers are inactive results; . = no result given. Compounds with a hit are over-represented: about 1.9% of the library has one in this group of screens.

SMILES	TDP2 absorb	MBD2 inh	UHRF1 binding	LEDGF integ inh	Rin1-Abl PPI inh	IN multimer up	TRFRET interf	LEDGF integ conf
CCOC(=O)C1=C(N)n2c(s/c(=C/c3ccco3)c2=O)=C(C(=O)OC)C1c1ccco1 (configuration not stated)	8	1	20	48*	-5	0	-1	3
CC1CCCC(C)N1/N=C/c1ccc(O)c(O)c1 (configuration not stated)	-6	0	12	20*	5	22*	-77	53*
COC(=O)C1=C(C)N(Cc2ccc(C(F)(F)F)cc2)C(=NCC2CC2)NC1c1cccc(Cl)c1 (configuration not stated)	-4	3	0	3	.	.	.	.
CCC(=O)c1ccc(OCC(O)Cn2cnc3ccccc32)cc1 (configuration not stated)	2	3	2	36*	3	11*	-57	-3
CCOC(=O)c1c2ccc(OCC(=O)N/N=C/c3ccc(Cl)cc3)cc2n2ccccc12	8	10	10	14*	.	-2	12	6
O=C(NCCc1ccc2c(c1)OCO2)c1cc(-c2ccccc2)c(N2CCOCC2)s1	5	0	1	-1	.	.	.	.
COC(=O)c1cccc(NC(=O)Cn2nnc3ccccc32)c1	5	-1	3	19*	2	1	-5	-1
COc1cccc(NC(=O)N2CCC(C(=O)Nc3ccc(C)cc3C)CC2)c1	-2	4	-1	38*	-2	1	-7	-4
O=C(NCCN1CCCC1)C1CC(=O)N(C2CCCCC2)C1 (configuration not stated)	4	-8	0	26*	0	-1	3	-4
CCN(CC#CCC(O)(c1ccccc1)C1CCCC1)C(C)C (configuration not stated)	1	-2	1	1	1	.	.	.
Cn1nnc(NC(=S)NC(=O)/C=C/c2ccco2)n1	2	7	14	14*	0	6	-22	11
COc1ccc(C(c2oc(CO)cc(=O)c2O)c2oc(CO)cc(=O)c2O)cc1OC	-4	2	0	4	-1	.	.	.
O=C(/C=C/c1ccco1)Nc1sc2c(c1C(=O)O)CCC2	15	8	33*	21*	4	3	-9	-3
CCOC(=O)c1ccc(NC(=O)c2nc[nH]c2C(=O)NC)cc1	-8	-5	-1	18*	1	0	0	-1
CN1CCCN(S(=O)(=O)c2ccc3c(c2)CCC(=O)N3)CC1	0	7	4	-2	.	.	.	.
O=C(Nc1ccn(CCCNCCN2CCOCC2)c(=O)n1)OCc1ccccc1	0	2	0	2	0	.	.	.
Cc1ccc(S(=O)(=O)Nc2ccc(Br)cc2/C=N/n2cnnc2)cc1	10	9	19	17*	1	0	0	28*
O=C(CC1C(=O)NCCN1C(=O)Nc1ccc(F)cc1F)Nc1cc(Cl)ccc1Cl (configuration not stated)	-8	6	-2	-8	2	.	.	.
O=C(C1CCN(c2ncnc3c2sc2cccc(F)c23)CC1)N1CCCCC1	-6	-4	-4	-4	.	.	.	.

Compound activity as filed in PubChem.
